Experimental findings from ChEMBL document CHEMBL1154871, “Synthesis of new spiroindolinones incorporating a benzothiazole moiety as antioxidant agents” (Eur J Med Chem, 2010) are described below.

Common to all, as to assay type: functional
Assay [1] in a line: Antioxidant activity assessed as inhibition of Fe(3+)/ascorbate-induced lipid peroxidation in liposomes after 1 hr by TBARS assay. The essentials:
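Lecithin liposomes were sonicated in 10 mmol/L phosphate buffer, pH 7.4. Final mix: 3.08 mg liposome/mL, 123.2 µmol FeCl3, 123.2 µmol ascorbic acid, test compound 0.025–0.4 mM. Incubated 1 h at 37 °C. MDA measured by TBA reaction; n-butanol layer read at 532 nm against a lecithin-free blank. EC50 is the concentration reducing TBARS to 50% of control.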

Assay [2] relates to Radical scavenging activity. Description: Antioxidant activity assessed as DPPH radical scavenging activity after 30 mins by spectrophotometry. The essentials: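 Test compounds (0.2–6.25 mM) dissolved in DMSO, added to 6×10^-5 M methanolic DPPH. Mixture held 30 min at room temperature in the dark, then absorbance read at 517 nm against methanol. Scavenging % = [1 − A_sample/A_control] × 100, with a negative control lacking sample. Triplicates averaged; EC50 taken from dose–response.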
On the technique in general: The DPPH test is a chemical assay of radical scavenging.

Assay [3] is described as follows: Antioxidant activity assessed as trolox equivalent of ABTS free radical scavenging activity after 6 mins by […]. The essentials:
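ABTS radical cation solution was added to compounds (0.2–6.25 mM). Decrease in absorbance at 734 nm was read exactly 6 min after mixing, with ethanol blanks. A Trolox standard curve (final 0–20 µM in ethanol) gives TEAC, the mM Trolox equivalent to 1 mM compound. Run in triplicate.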

Assay [4] in a line: Antioxidant activity assessed as reduction of […]/ferricyanide complex after 20 mins by spectrophotometry. The procedure, abridged:
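Compounds (1.6–6.25 mM) mixed with 0.2 M phosphate buffer, pH 6.6, and 1% potassium ferricyanide, 20 min at 50 °C. Stopped with 1% TCA and centrifuged at 2790 g for 10 min. Supernatant plus water and 0.1% FeCl3 read at 700 nm. EC50 is the concentration giving absorbance 0.5. Mean ± SD of triplicates.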

The subject of a further assay is SF-268. Put plainly: Growth inhibition in human SF268 cells assessed as viable cells at 10 uM after 48 hrs by sulforhodamine B assay. To be noted: SF-268, 48 h, read-out: Activity.
The test system of another assay is SF-539. Description: Growth inhibition in human SF539 cells assessed as viable cells at 10 uM after 48 hrs by sulforhodamine B assay. The settings on record: SF-539, 48 h, read-out: Activity. (In SRB staining, fixed cells bind dye roughly in proportion to their protein.)
A further assay relates to U-251. Put plainly: Growth inhibition in human U251 cells assessed as viable cells at 10 uM after 48 hrs by sulforhodamine B assay. To be noted: U-251, 48 h, read-out: Activity. The procedure, abridged: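 NCI 60-line screen, single dose 10^-5 M, 48 h continuous exposure. Cells grown in RPMI 1640 with 5% FBS and 2 mM L-glutamine, plated at 5000–40,000 cells/well and preincubated 24 h at 37 °C, 5% CO2. Drug stocks in DMSO. Endpoint: TCA fixation, SRB staining, absorbance at 515 nm. Growth % relative to untreated controls and time-zero plates.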

Another assay deals with SNB-19. Description: Growth inhibition in human SNB19 cells assessed as viable cells at 10 uM after 48 hrs by sulforhodamine B assay. To be noted: SNB-19, 48 h, read-out: Activity.
The next assay deals with SNB-75. Put plainly: Growth inhibition in human SNB75 cells assessed as viable cells at 10 uM after 48 hrs by sulforhodamine B assay. To be noted: SNB-75, 48 h, read-out: Activity.

What is called EC50 is the concentration that produces a half-maximal response. Turning to `O=C1Nc2ccc(Cl)cc2C12Nc1ccccc1S2` (stereo not given), the concentration for a half-maximal effect (EC50) was determined as 49 µM in assay [1], 1780 µM in assay [2], 1030 µM in assay [3] and 510 µM in assay [4]. Also, the viability at 10 µM with SF-268 was 83.2%; with SF-539 it was 97.4%; in the assay on U-251, 98.5%; in the assay on SNB-19, 107%; with SNB-75 it was 55.8%.

Turning to `Cc1ccc2c(c1)C1(Nc3ccccc3S1)C(=O)N2` (stereo not given), the EC50 turned out to be 41 µM in assay [1], 1300 µM in [2], 1020 µM in assay [3] and 1360 µM in [4].

Regarding `Cc1ccc2c(c1)C1(Nc3ccccc3S1)C(=O)N2C` (stereo not given), the EC50 in [1] is 34 µM; in assay [2], 980 µM; in [3], 980 µM; in assay [4] it was 700 µM.

Turning to `CN1C(=O)C2(Nc3ccccc3S2)c2cc(Cl)ccc21` (stereo not given), the EC50 in assay [1] turned out to be 75 µM; in assay [2] it was 1240 µM; in assay [3] it was 1140 µM; in assay [4], 4020 µM.

Turning to `CN1C(=O)C2(Nc3ccccc3S2)c2cc([N+](=O)[O-])ccc21` (stereo not given), the EC50 worked out at 92 µM in [1], 1270 µM in [2], 1340 µM in [3] and 5140 µM in [4].
